Activity calls are given as the source filed them. No cut-off for these calls is given here.

We go through two molecules from ChEMBL document CHEMBL3774376, “Synthesis, and anticonvulsant activity of new amides derived from 3-methyl- or 3-ethyl-3-methyl-2,5-dioxo-pyrrolidin-1-yl-acetic acids” (Bioorg Med Chem, 2016).

Data set [1] has as its system Mus musculus. Description: Neurotoxicity in CD1 albino mouse assessed as acute motor impairment at 300 mg/kg, ip measured after 0.5 hrs by rotarod test. Conditions: in vivo. In kind it is toxicity, organism-based. The method in brief:
(§1)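 Male CD-1 mice given 30, 100 or 300 mg/kg ip in 0.5% methylcellulose, tested at 0.5 and 4 h. Motor impairment was scored as failure to keep balance for at least 1 min on a rod rotating at 10 rpm. Minimum dose causing impairment reported.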

In data set [2] the test system is Mus musculus. Put plainly: Neurotoxicity in CD1 albino mouse assessed as acute motor impairment at 300 mg/kg, ip after 4 hrs by rotarod test. Type of data set: toxicity, organism-based. Conditions: in vivo. The method in brief:
as §1
On the technique in general: Falling from the rotarod earlier than controls is read as motor impairment.

Data set [3] has as its system Mus musculus. Description: Anticonvulsant activity in CD1 mouse assessed as protection against 32 mA-current- for 3 secs induced seizure at 100 mg/kg, ip after 0.5 hrs by 6Hz psychomotor seizure test. Type of data set: functional. The method in brief:
(§2)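 Male CD-1 mice given 100 mg/kg ip in 0.5% methylcellulose, four per time point. Corneal stimulation at 32 mA, 0.2 ms monopolar rectangular pulses at 6 Hz for 3 s, from a constant-current device. A mouse was protected if it resumed normal exploratory behavior within 10 s. Reported as number protected over number tested.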

Data set [4] relates to Mus musculus. Put plainly: Anticonvulsant activity in ip dosed CD1 albino mouse assessed as time to peak effect. In kind it is functional. The method in brief: (§3)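 Quantitation in male CD-1 mice dosed ip at the previously estimated time of peak effect. Seizures were induced by MES or by sc pentylenetetrazole 85 mg/kg; rotarod at 10 rpm assessed motor impairment. Groups of six, at least three doses giving 10-90% effect.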

A short description of data set [5]: Neurotoxicity in ip dosed CD1 albino mouse assessed as acute motor impairment by rotarod test. The following applies: in vivo. Type of data set: toxicity, organism-based. The method in brief:
as §3

The species entered for data set [6] is Mus musculus. Put plainly: Protection index, ratio of TD50 for CD1 albino mouse to ED50 for protection against maximal electroshock-induced seizures in CD1 albino mouse. The method in brief: as §3
The test system of data set [7] is Mus musculus. Put plainly: Antinociceptive activity in CD1 albino mouse assessed as reduction of formalin-induced licking response in neurogenic phase at 87.36 mg/kg, ip preincubated for 1 hr measured after 5 mins. In kind it is functional, organism-based.
The test system of data set [8] is Mus musculus. Description: Antinociceptive activity in CD1 albino mouse assessed as reduction of formalin-induced licking response in inflammatory phase at 87.36 mg/kg, ip preincubated for 1 hr measured after 15 to 20 mins. Type of data set: functional. On the set-up: scale not given: the % may be the effect or the level left.
Data set [9] deals with Mus musculus. Put plainly: Antinociceptive activity in CD1 albino mouse assessed as reduction of formalin-induced licking response in inflammatory phase at 87.36 mg/kg, ip preincubated for 1 hr measured after 25 to 30 mins. In kind it is functional. Details: scale not given: the % may be the effect or the level left.
Data set [10] relates to Mus musculus. Put plainly: Local anesthetic activity in CD1 albino mouse assessed prolongation of time reaction at 2 % concentration after 20 secs by tail immersion test relative to vehicle control. In kind it is functional. The method in brief: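 Compound at 1 or 2% in 0.5% methylcellulose, injected sc (0.2 ml) about 1 cm from the tail root of male CD-1 mice. After 15 min, the distal 3 cm of the tail was immersed in 50 ± 0.5 °C water and withdrawal time measured, cut off at 20 s. n=8; mean ± SEM; % prolongation relative to vehicle.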

For data set [11], the species on record is Rattus norvegicus. Description: Displacement of [3H]BTX from voltage-sensitive Na+ channel site 2 in rat cerebral cortex synaptoneurosomes at 100 uM after 60 mins by liquid scintillation spectroscopic analysis. Type of data set: tissue-based. The method in brief: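 Cerebral cortex synaptoneurosomes from rat, tested at 100 µM for inhibition of specific [3H]BTX binding to the voltage-sensitive Na+ channel site 2. Reported as % inhibition of control specific binding; run commercially.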
Background: Loss of bound radioactivity is the signal in a displacement assay; it reports binding, not function.

Data set [12] deals with Mus musculus. Put plainly: Anticonvulsant activity in CD1 mouse assessed as protection against 32 mA-current- for 3 secs induced seizure at 100 mg/kg, ip after 1 hrs by 6Hz psychomotor seizure test. Type of data set: functional. The method in brief: as §2
Data set [13] has as its system Mus musculus. Description: Anticonvulsant activity in ip dosed CD1 albino mouse assessed as protection against maximal electroshock-induced seizures. Type of data set: functional. On the technique in general: The maximal electroshock test induces tonic seizures with an electrical stimulus.
Data set [14] has as its system Mus musculus. Put plainly: Anticonvulsant activity in CD1 albino mouse assessed as protection against maximal electroshock-induced seizures at 100 to 300 mg/kg, ip after 0.5 hrs. Type of data set: functional. Conditions: read-out: MED.
The subject of data set [15] is Mus musculus. Description: Anticonvulsant activity in CD1 albino mouse assessed as protection against maximal electroshock-induced seizures at 100 to 300 mg/kg, ip after 4 hrs. In kind it is functional. The following applies: read-out: MED.
For data set [16], the system named is Mus musculus. Put plainly: Anticonvulsant activity in CD1 albino mouse assessed as protection against subcutaneous pentylenetetrazole-induced seizures at 300 mg/kg, ip after 0.5 hrs. In kind it is functional, organism-based. The procedure, abridged:
(§4)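 Male CD-1 mice (16-26 g), compounds ip in 0.5% methylcellulose/water at 30, 100 or 300 mg/kg, 3-4 per group. At 0.5 or 4 h, pentylenetetrazole 85 mg/kg was injected sc. Protection was absence of clonic convulsions (at least 5 s) over a 30 min observation. Minimum active dose recorded.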

In data set [17] the test system is Mus musculus. Description: Anticonvulsant activity in CD1 albino mouse assessed as protection against subcutaneous pentylenetetrazole-induced seizures at 300 mg/kg, ip after 4 hrs. Type of data set: functional, organism-based. The procedure, abridged:
as §4

Data set [18] relates to Mus musculus. Description: Neurotoxicity in CD1 albino mouse assessed as acute motor impairment at 100 to 300 mg/kg, ip after 0.5 hrs by rotarod test. Type of data set: toxicity, organism-based. Conditions: in vivo. The procedure, abridged:
as §1

Data set [19] deals with Mus musculus. Description: Anticonvulsant activity in ip dosed CD1 albino mouse assessed as protection against 32 mA-current- for 3 secs induced seizure by 6Hz psychomotor seizure test. Type of data set: functional. The method in brief: (§5)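 6-Hz corneal stimulation at 32 mA (6 Hz, 3 s) in male CD-1 mice dosed ip. Groups of six received several doses until at least three points fell between 10 and 90% protection. […] PI = TD50/ED50 (rotarod).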

The species entered for data set [20] is Mus musculus. Description: Protection index, ratio of TD50 for CD1 albino mouse to ED50 for protection against 32 mA-current- for 3 secs induced seizure in CD1 albino mouse by 6Hz psychomotor seizure test. The procedure, abridged:
as §5

The test system of data set [21] is Mus musculus. Put plainly: Antinociceptive activity in CD1 albino mouse assessed as reduction of formalin-induced licking response in neurogenic phase at 70.08 mg/kg, ip preincubated for 30 mins measured after 5 mins. In kind it is functional. Details: scale not given: the % may be the effect or the level left.
In data set [22] the test system is Mus musculus. Description: Antinociceptive activity in CD1 albino mouse assessed as reduction of formalin-induced licking response in inflammatory phase at 70.08 mg/kg, ip preincubated for 30 mins measured after 15 to 20 mins. Type of data set: functional. On the set-up: scale not given: the % may be the effect or the level left.
Data set [23] concerns Mus musculus. Description: Antinociceptive activity in CD1 albino mouse assessed as reduction of formalin-induced licking response in inflammatory phase at 70.08 mg/kg, ip preincubated for 30 mins measured after 25 to 30 mins. Type of data set: functional. On the set-up: scale not given: the % may be the effect or the level left.
Data set [24] concerns Mus musculus. Put plainly: Anticonvulsant activity in ip dosed CD1 albino mouse assessed as time to peak effect by 6Hz psychomotor seizure test. Type of data set: functional. The method in brief:
as §5

The TD50 is the dose at which the toxic effect under study appears in half of the subjects. The term inhibition denotes the share of the control response that was lost under treatment. Broadly, the ED50 is the dose at which the effect has come halfway, by size or by number of responders. For the molecule `CC1CC(=O)N(CC(=O)N2CCN(c3ccc(F)cc3)CC2)C1=O` (stereo not given), the Activity result was “Non-toxic” in data set [1]; “Non-toxic” in data set [2]; 75% in data set [3]; 95% in [8]; 98% in data set [9]; 12% in data set [10]. Also, in data set [12], the Activity is recorded as 75%. Besides, the Time in data set [4] worked out at 1 h. In addition, the TD50 in data set [5] was above 300 mg/kg. In data set [6], the “Ratio TD50/ED50” value is on record as above 3.43. Further, the outcome in data set [7], in data set [16] and in data set [17] was inactive. In addition, the inhibition in data set [11] worked out at 36.6%. Besides, the ED50 in data set [13] amounted to 87.4 mg/kg. Moreover, the figures for the minimal effective dose in data set [14] and in data set [15] were 300 mg/kg and 100 mg/kg, respectively.
With `CCC1(C)CC(=O)N(CC(=O)N2CCN(c3cccc(C(F)(F)F)c3)CC2)C1=O` (stereo not given), in data set [18], the MTC was 300 mg/kg. The Activity entry is “Non-toxic” in data set [2]; 40% in [21]; 100% in data set [22]; 99% in data set [23]; 46% in data set [10]. Further, the Time in data set [4] and in [24] was 0.5 h in each case. Further, in data set [5], the TD50 is 285 mg/kg. Besides, the “Ratio TD50/ED50” value in data set [6] amounted to 4.06; in data set [20] it was 3.15. Further, the values for the ED50 in data set [19] and in data set [13] were 90.3 mg/kg and 70.1 mg/kg, respectively. In data set [11], this molecule registered an inhibition of 63.5%. Also, the minimal effective dose in [14] and in data set [15] was 100 mg/kg in each case. Also, the result in [16] and in [17] was inactive.
